ChEMBL document CHEMBL5104176 (J Med Chem, 2022)
Blank lines part the entries; values can stand above or below the molecule they belong to. Active and inactive are the calls of the source. The rule behind the calls is not given here.

Legend:
T98G [1] = assay: Cytotoxicity against human T98G cells assessed as reduction in cell viability at 5 to 50 uM incubated for 24 hrs by MTS assay; assay type: functional, cell-based; conditions: dose 5-50 µM
Summary of the method: (§1)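 Cells seeded at 5,000/well and grown to 80% confluence: T98 and U251 in EMEM with 10% serum; GSC#83 as spheres in serum-free DMEM/F12 with EGF and bFGF. Treated 24 h at 5–50 μM in DMSO, with a DMSO vehicle control. MTS reagent added and formazan absorbance read at 490 nm. n = 6; two-way ANOVA.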

D(2) dopamine receptor = D(2) dopamine receptor (Homo sapiens, UniProt P14416); assay: Displacement of [3H]N-methylspiperone from human D2L receptor expressed in HEK293T cell membrane incubated for 1 hr by MicroBeta scintillation counting method; assay type: cell membranes
Chain of D(2) dopamine receptor (P14416 whole entry): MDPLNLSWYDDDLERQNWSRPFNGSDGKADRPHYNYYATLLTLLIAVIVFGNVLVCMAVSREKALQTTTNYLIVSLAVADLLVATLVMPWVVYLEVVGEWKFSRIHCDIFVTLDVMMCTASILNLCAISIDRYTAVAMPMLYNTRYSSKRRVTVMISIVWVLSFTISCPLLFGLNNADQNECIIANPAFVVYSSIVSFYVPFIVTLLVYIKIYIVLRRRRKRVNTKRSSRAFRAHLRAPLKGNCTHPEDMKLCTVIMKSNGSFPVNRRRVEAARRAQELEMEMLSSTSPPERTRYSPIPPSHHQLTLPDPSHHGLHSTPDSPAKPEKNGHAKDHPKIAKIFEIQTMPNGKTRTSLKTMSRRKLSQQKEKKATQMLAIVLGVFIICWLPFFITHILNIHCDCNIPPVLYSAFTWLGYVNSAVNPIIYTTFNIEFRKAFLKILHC
Summary of the method: (§2)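 Membranes from stably transfected HEK293 cells (hD2L, hD3 or hD4.4), 20 μg (D2, D3) or 30 μg (D4) protein/well. Incubated 1 h at room temperature in EBSS binding buffer, pH 7.4, with 0.4 nM [3H]N-methylspiperone and 10 half-log dilutions in triplicate. 10 μM (+)-butaclamol defines nonspecific binding. GF filtration, scintillation counting.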

D(3) dopamine receptor = D(3) dopamine receptor (Homo sapiens, UniProt P35462); assay: Displacement of [3H]N-methylspiperone from human D3R receptor expressed in HEK293T cell membrane incubated for 1 hr by MicroBeta scintillation counting method; assay type: cell membranes
Chain of D(3) dopamine receptor (P35462 whole entry): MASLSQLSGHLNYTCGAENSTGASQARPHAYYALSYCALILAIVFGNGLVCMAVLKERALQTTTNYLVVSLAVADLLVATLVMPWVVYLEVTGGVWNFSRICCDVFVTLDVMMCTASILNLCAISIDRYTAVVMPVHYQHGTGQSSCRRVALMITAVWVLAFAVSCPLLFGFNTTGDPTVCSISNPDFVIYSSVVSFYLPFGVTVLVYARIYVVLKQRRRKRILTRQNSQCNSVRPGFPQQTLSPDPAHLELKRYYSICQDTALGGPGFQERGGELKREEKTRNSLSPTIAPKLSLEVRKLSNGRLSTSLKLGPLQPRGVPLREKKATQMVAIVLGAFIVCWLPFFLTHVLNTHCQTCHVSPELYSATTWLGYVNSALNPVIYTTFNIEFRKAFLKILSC
Summary of the method: as §2, with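 “counting. Ki by Cheng–Prusoff from ≥3 experiments; selectivity is the Ki ratio.” for “counting.”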

D(4) dopamine receptor [2] = biological target: T1, D(4) dopamine receptor (Homo sapiens, UniProt P21917); assay: Displacement of [3H]N-methylspiperone from human D4.4 receptor expressed in HEK293T cell membrane incubated for 1 hr by MicroBeta scintillation counting method; assay type: cell membranes
T1 sequence (P21917 whole entry): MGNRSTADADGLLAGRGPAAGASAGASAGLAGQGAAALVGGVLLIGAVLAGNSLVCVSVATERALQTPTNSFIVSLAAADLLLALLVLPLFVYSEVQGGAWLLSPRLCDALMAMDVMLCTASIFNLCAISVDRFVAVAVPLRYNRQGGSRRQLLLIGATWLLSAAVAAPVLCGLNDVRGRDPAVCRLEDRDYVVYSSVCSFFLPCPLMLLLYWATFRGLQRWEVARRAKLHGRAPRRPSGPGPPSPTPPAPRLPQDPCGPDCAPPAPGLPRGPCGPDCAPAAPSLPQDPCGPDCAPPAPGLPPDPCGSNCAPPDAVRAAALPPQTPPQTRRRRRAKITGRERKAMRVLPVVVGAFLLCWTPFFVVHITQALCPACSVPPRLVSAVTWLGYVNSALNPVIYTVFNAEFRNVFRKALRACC

D(4) dopamine receptor [3] = biological target: T1, D(4) dopamine receptor; assay: Antagonist activity at D4R (unknown origin) expressed in human HEK293T cells assessed as inhibition of dopamine-induced beta arrestin-2 recruitment pretreated for 10 mins followed by dopamine addition and measured after 2.5 mins by BRET assay; assay type: functional, cell-based
U-251 [4] = assay: Cytotoxicity against human U-251 cells assessed as reduction in cell viability at 5 to 50 uM incubated for 24 hrs by MTS assay; assay type: functional, cell-based; conditions: dose 5-50 µM; summary of the method: as §1
GSC#83 [5] = assay: Cytotoxicity against human GSC#83 cells assessed as reduction in cell viability at 5 to 50 uM incubated for 24 hrs by MTS assay; assay type: functional, cell-based; conditions: dose 5-50 µM; summary of the method: as §1
T98G [6] = assay: Cytotoxicity against human T98G cells assessed as reduction in cell viability at 10 uM incubated for 24 hrs by MTS assay; assay type: functional, cell-based; summary of the method: as §1
U-251 [7] = assay: Cytotoxicity against human U-251 cells assessed as reduction in cell viability at 10 uM incubated for 24 hrs by MTS assay; assay type: functional, cell-based; summary of the method: as §1
GSC#83 [8] = assay: Cytotoxicity against human GSC#83 cells assessed as reduction in cell viability at 10 uM incubated for 24 hrs by MTS assay; assay type: functional, cell-based; summary of the method: as §1
[9] = biological target: T2, D(4) dopamine receptor (Homo sapiens) (UniProt P21917); assay: Agonist activity at D4R (unknown origin) expressed in human HEK293T cells assessed as beta arrestin-2 recruitment measured after 2.5 mins by BRET assay relative to control; assay type: functional, cell-based
T2 sequence (whole entry): T1 sequence (P21917 whole entry)
Summary of the method: (§3)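 Transiently transfected HEK293T cells (15 μg plasmid cDNA, polyethyleneimine, 6 h, assayed after 48 h). Gαi1 or GαoA fused to RLuc8 and Gγ2 to mVenus for G protein activation; D4 receptor fused to RLuc8 and β-arrestin to mVenus for recruitment. About 2×10^5 cells/well in PBS with 0.1% glucose and 200 μM Na bisulfite. Coelenterazine H 5 μM. Read 530/485 nm; RLuc8-only background subtracted.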

D(4) dopamine receptor [10] = biological target: T1, D(4) dopamine receptor; assay: Partial agonist activity at D4R (unknown origin) expressed in human HEK293T cells assessed as G0 protein activation measured after 2.5 mins by BRET assay; assay type: functional, cell-based; summary of the method: as §3
[11] = biological target: T2, D(4) dopamine receptor (Homo sapiens); assay: Partial agonist activity at D4R (unknown origin) expressed in human HEK293T cells assessed as G0 protein activation measured after 2.5 mins by BRET assay relative to control; assay type: functional, cell-based; conditions: filed as partial agonist; summary of the method: as §3
D(4) dopamine receptor [12] = biological target: T1, D(4) dopamine receptor; assay: Partial agonist activity at D4R (unknown origin) expressed in human HEK293T cells assessed as Gi protein activation measured after 2.5 mins by BRET assay; assay type: functional, cell-based; summary of the method: as §3
[13] = biological target: T2, D(4) dopamine receptor (Homo sapiens); assay: Partial agonist activity at D4R (unknown origin) expressed in human HEK293T cells assessed as Gi protein activation measured after 2.5 mins by BRET assay relative to control; assay type: functional, cell-based; summary of the method: as §3
[14] = Selectivity ratio of Ki for displacement of [3H]N-methylspiperone from human D3R expressed in HEK293T cell membrane to Ki for displacement of [3H]N-methylspiperone from human D4.4 receptor expressed in HEK293T cell membrane
[15] = Selectivity ratio of Ki for displacement of [3H]N-methylspiperone from human D2L receptor expressed in HEK293T cell membrane to Ki for displacement of [3H]N-methylspiperone from human D4.4 receptor expressed in HEK293T cell membrane
D(4) dopamine receptor [16] = biological target: T1, D(4) dopamine receptor; assay: Antagonist activity at D4R (unknown origin) expressed in human HEK293T cells assessed as inhibition of dopamine-induced G0 protein activation pretreated for 10 mins followed by dopamine addition and measured after 2.5 mins by BRET assay; assay type: functional, cell-based
D(4) dopamine receptor [17] = biological target: T1, D(4) dopamine receptor; assay: Antagonist activity at D4R (unknown origin) expressed in human HEK293T cells assessed as inhibition of dopamine-induced Gi protein activation pretreated for 10 mins followed by dopamine addition and measured after 2.5 mins by BRET assay; assay type: functional, cell-based
D(4) dopamine receptor [18] = biological target: T1, D(4) dopamine receptor; assay: Agonist activity at D4R (unknown origin) expressed in human HEK293T cells assessed as beta arrestin-2 recruitment measured after 2.5 mins by BRET assay; assay type: functional, cell-based
Summary of the method: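 HEK293T cells transiently co-transfected with D4 receptor–RLuc8 and β-arrestin–mVenus using PEI, then harvested after 48 h. Cells were resuspended in PBS with 0.1% glucose and 200 μM Na bisulfite, at about 2×10^5 cells/well. Coelenterazine H (5 μM) was added, and ligands 2 min later. Emission was read at 485 and 530 nm 2.5 min after ligand. Net BRET was taken after subtracting the RLuc8-alone background; dose–response curves were fitted.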

[19] = biological target: T2, D(4) dopamine receptor (Homo sapiens); assay: Agonist activity at D4R (unknown origin) expressed in human HEK293T cells assessed as G0 protein activation measured after 2.5 mins by BRET assay relative to control; assay type: functional, cell-based; summary of the method: as §3
[20] = biological target: T2, D(4) dopamine receptor (Homo sapiens); assay: Agonist activity at D4R (unknown origin) expressed in human HEK293T cells assessed as Gi protein activation measured after 2.5 mins by BRET assay relative to control; assay type: functional, cell-based; summary of the method: as §3
D(4) dopamine receptor [21] = biological target: T1, D(4) dopamine receptor; assay: Displacement of [3H]7-OH-DPAT from human D4.4 receptor expressed in HEK293T cell membrane incubated for 1.5 hrs by MicroBeta scintillation counting method; assay type: cell membranes
Summary of the method: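 Fresh membranes from HEK293 cells stably expressing hD4.4 (about 50–60 μg protein/well) in 50 mM Tris, 10 mM MgCl2, 1 mM EDTA, pH 7.4. Radioligand was 3 nM final; incubation 1.5 h at room temperature. Nonspecific binding was set with 10 μM (+)-butaclamol; DMSO was 3% final. Ten half-log dilutions were run in triplicate, then filtered. Ki came from IC50 by Cheng–Prusoff, from at least three independent experiments.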

Ki (D(2) dopamine receptor): 2750 nM
Ki (D(3) dopamine receptor): 2570 nM
Ki (D(4) dopamine receptor [2]): 2.24 nM
IC50 (D(4) dopamine receptor [3]): 67.6 nM
Emax [9]: 0%
EC50 (D(4) dopamine receptor [10]): 8.51 nM
Emax [11]: 46.2%
EC50 (D(4) dopamine receptor [12]): 12.3 nM
Emax [13]: 26.6%
Structure (SMILES): O=C1CCc2ccccc2N1CCCN1CCN(c2ccccn2)CC1
Activity (T98G [1]): Active
Activity (U-251 [4]): Active
Activity (GSC#83 [5]): Active
Activity (T98G [6]): Active
Activity (U-251 [7]): Active
Activity (GSC#83 [8]): Active
Ratio Ki [14]: 1150
Ratio Ki [15]: 1230

Structure (SMILES): Cc1ccc(N2CCN(CCCN3C(=O)CCc4ccccc43)CC2)cc1
Ki (D(2) dopamine receptor): 5130 nM
Ki (D(3) dopamine receptor): 1700 nM
Ki (D(4) dopamine receptor [2]): 0.977 nM
IC50 (D(4) dopamine receptor [16]): 331 nM
IC50 (D(4) dopamine receptor [17]): 110 nM
IC50 (D(4) dopamine receptor [3]): 1230 nM
EC50 (D(4) dopamine receptor [18]): 16.2 nM
Emax [19]: 0%
Emax [20]: 0%
Emax [9]: -30.2%
Ratio Ki [14]: 1740
Ratio Ki [15]: 5250

Structure (SMILES): O=C1CCc2ccccc2N1CCCN1CCN(c2ccc(Cl)cc2)CC1
Activity (T98G [1]): Active
Ki (D(2) dopamine receptor): 5500 nM
Ki (D(3) dopamine receptor): 2450 nM
Ki (D(4) dopamine receptor [2]): 0.661 nM
IC50 (D(4) dopamine receptor [16]): 380 nM
IC50 (D(4) dopamine receptor [17]): 251 nM
IC50 (D(4) dopamine receptor [3]): 10500 nM
Activity (U-251 [4]): Active
Activity (GSC#83 [5]): Active
Activity (T98G [6]): Active
Activity (U-251 [7]): Active
Activity (GSC#83 [8]): Active
Ki (D(4) dopamine receptor [21]): 1.48 nM
EC50 (D(4) dopamine receptor [18]): 51.3 nM
Emax [19]: 0%
Emax [20]: 0%
Emax [9]: -43.4%
Ratio Ki [14]: 3720
Ratio Ki [15]: 8320
